Source: PubChem
STAT1 inh: reduces IFN-gamma driven STAT1 reporter signal; 200,000 compounds, 0.35% hits; NIH 3T3 STAT1-luciferase reporter, luminescence; inhibition, % at 5.5 µM;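 active = inhibition above a set limit, the mean inhibition across all tested compounds plus 3 SD, cut at about 34% in these data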;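 also: 0% = IFN-gamma with DMSO and 100% = IFN-gamma with 300 µM nifuroxazide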
APP 5'UTR act: APP 5'UTR luciferase reporter activation. SH-SY5Y APP 5'UTR luciferase reporter, luminescence; zero percent = DMSO vehicle wells. activation, % at 2 µM. 190,000 compounds, 1% hits. AID 1276;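 active = activation above a set limit, based on mean plus 3 SD of controls, cut at about 140% in these data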
NF-kB expr up: raises NF-kB expression in human neuronal cells; 190,000 compounds, 1.6% hits; fold change at 12.5 µM; NF-kB reporter expression; active compounds read high; AID 1239; in the data active = fold change above about 3.3
STAT3 inh: STAT3 signaling inhibition; U3A cells, IL-6 STAT3-luciferase reporter, luminescence; host cell line lacks STAT1; inhibition, % at 5.5 µM; 190,000 compounds, 0.89% hits;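 active = inhibition above the mean inhibition across all screened compounds plus 3 SD, cut at about 44% in these data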;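 also: 0% = DMSO only wells and 100% = 100 µM nifuroxazide control wells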
STAT3 act: activators of IL-6 induced STAT3 signaling. U3A cells, IL-6 STAT3-luciferase reporter, luminescence; 100% = signal with IL-6 EC80 alone. activation (% of control), % at 5.6 µM. 190,000 compounds, 0.91% hits;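 active = activation above the screen-wide mean of compound activation plus 3 SD, cut at about 130% in these data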;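 also: 0% = background luminescence of wells with medium and substrate only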
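Material: STAT3-luciferase reporter U3A cells; Probe or stimulus: IL-6 (33 ng/mL); Incubation: compound pre-incubation 1 h before IL-6, then 6 h stimulation at 37 °C; Technique: luminescence from STAT3-driven luciferase reporter; Evaluation: % activation versus median of IL-6-stimulated wells; Controls: IL-6-only high control.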
STAT1 activator: STAT1 signaling activation | 200,000 compounds, 2.6% hits | activation (% of control), % at 5.5 µM | AID 932 | NIH 3T3 STAT1-luciferase reporter, IFN-gamma, luminescence; 100% = IFN-gamma alone, no compound;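 active = activation above the screen-wide mean activation plus 3 SD, cut at about 130% in these data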;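 also: raw ratio to IFN-gamma control signal so 100% means no change and 0% no light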
STAT1 act conf: STAT1 activation, confirmation assay; shares compounds with STAT1 activator; NIH 3T3 STAT1-luciferase reporter, IFN-gamma potentiation, luminescence; 100% = IFN-gamma EC80 alone, no compound; activation (% of control), % at 5.7 µM; 1,200 compounds, 97% hits;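 active = activation above a set limit carried over from the earlier primary STAT1 screen, cut at about 140% in these data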;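 also: simple ratio to median IFN-gamma plus DMSO wells so 0% means no light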
NFkB act: NF-kappaB activation in STAT1 activator counter-screen; shares compounds with STAT1 activator; HEK293T NF-kB luciferase reporter, TNF-alpha stimulated, luminescence; 100% = TNF-alpha with vehicle only; activation (% of control), % at 5.7 µM; 1,200 compounds, 43% hits;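 active = activation above the mean of solvent-only control wells plus 3 SD, set per campaign, cut at about 130% in these data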;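 also: TNF-alpha given at a submaximal dose yielding about 80% of full reporter signal; values are well signal over median control so 100% means no change and 0% no light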
STAT3 act STAT1c: counter-screen for STAT1 activators: human STAT3 activation; shares compounds with STAT1 activator; U3A cells STAT3-luciferase reporter, IL-6, luminescence; cells lack STAT1; 100 = IL-6 alone, no compound effect; activation (% of control), % at 5.7 µM; 1,200 compounds, 46% hits;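 active = activation above the solvent-only control well mean plus 3 SD, set per plate batch, cut at about 110% in these data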;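 also: 0% = no luminescence and 100% = median IL-6 plus DMSO wells; higher means more STAT3 reporter activation so hits are non-selective activators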
* = called active by the depositor; · = not tested or not shown. An excerpt weighted towards active compounds, which were near 5.1% of everything screened.

SMILES	STAT1 inh	APP 5'UTR act	NF-kB expr up	STAT3 inh	STAT3 act	STAT1 activator	STAT1 act conf	NFkB act	STAT3 act STAT1c
COc1ccc(C(=O)Nn2c(CCC(=O)O)ccc2-c2ccc(C)cc2)cc1OC	-10.8	-9.3	1	0.4	104.2	108.7	·	·	·
O=C1NC(c2ccc(Br)cc2)Nc2sc3c(c21)CCC3 (stereo not drawn)	-3.7	19.1	1.41	11.8	93.5	103.4	·	·	·
CCn1c(C)cc(/C=C2/NC(=O)N(c3ccccc3)C2=O)c1C	-78.1	89.1	0.95	0.2	101.2	168.1*	187.0*	138.6*	103.2
Cc1cccc(Nc2nc(-c3ccccn3)cs2)n1	-89.8	210.5*	5.63*	12.9	91.7	191.1*	270.7*	139.4*	110.2
CCN(CC)C(=O)C[n+]1ccc(C(N)=O)cc1	3.6	-17.4	1.29	3.3	99.1	95.1	·	·	·
CCCCNC(=O)Nc1nc2ccccc2s1	-57.3	148.2*	1.28	4.7	101.8	151.5*	186.0*	127.7	115.7*
O=C(CCc1ccccc1)c1ccc2c(c1)OCCCO2	-25.9	127.4	3.06	-2.5	103.3	123.8	·	·	·
CN1COc2ccc3ccccc3c2C1	-6.1	6.3	1.21	-5.3	116.8	104.9	·	·	·
Oc1[nH]c2ccccc2c1N=Nc1nc2ccccc2s1	-60.2	·	3.72*	-9.3	106.3	155.3*	207.5*	135.9*	130.9*
CCCN(CCC)C(=O)C[n+]1cccc(/C=N/O)c1	6.1	-0.7	0.93	8.9	95.3	94.5	·	·	·
Cc1cccc(N2C(=O)C(Oc3ccc(Cl)cc3Cl)C2C=O)c1C (stereo not drawn)	-9.9	-9.1	1	-9.9	106.2	108.8	·	·	·
C=CCn1c(SCC(=O)Nc2ccc(-c3nc4ccc(C)cc4s3)cc2)nnc1-c1ccccc1	-60.9	146.0*	1.05	24.8	78.1	155.6*	198.2*	110.3	93.8
CC(=O)/C(=C/c1ccccc1)C(=O)Nc1ccccc1C	12.0	6.0	1.08	13.5	91.7	87.3	·	·	·
O=[N+]([O-])c1ccccc1/C=C/C=N/N1CCCCC1	-59.6	99.2	4.48*	7.2	97.3	155.1*	177.9*	129.7	111.3*
Cc1ccsc1C(=O)N/N=C/c1ccc2c(c1)OCO2	-68.3	158.1*	6.15*	37.2	70.5	161.1*	225.8*	105.8	92.4
Cc1cccc(Nc2nc3c(s2)CCCC3)c1	-71.8	120.4	6.57*	-9.4	106.8	163.9*	207.7*	146.1*	105.1
Cn1nccc1C(=O)Nc1ccc2c(c1)OCCO2	-20.3	68.1	2.14	17.1	89.5	116.1	·	·	·
O=C(/C(C=Nc1ccc(F)cc1)=C(/O)c1ccco1)C(F)(F)F	-57.3	105.5	3.36*	19.7	85.3	151.2*	162.4*	116.6	108.8
NC(=O)C1CCN(C(=O)Nc2ccccc2)CC1	-2.3	11.1	0.92	0.8	101.9	106.6	·	·	·
COc1ccc2oc(C(=O)c3ccccc3)c(N)c2c1	-80.7	144.5*	6.13*	11.0	94.2	173.6*	175.5*	141.5*	106.8
Cc1cccc(-c2nnc3n2N=C(c2ccccc2)CS3)c1	2.8	6.0	1.09	17.5	86.8	97.4	·	·	·
C/C(=N/NC(=O)c1ccco1)c1ccc(NC(=O)c2ccc(F)cc2)cc1	-63.1	56.0	1.04	0.6	99.6	155.3*	125.1	118.3	96.3
Cc1ccc2nc(NC(=O)CCn3cccc3)sc2c1	-60.6	2.0	0.84	12.3	91.7	152.3*	141.1*	114.4	95.7
CC1=C(C)CC(C(=O)Nc2ccc3c(c2)OCO3)C(C(=O)O)C1 (stereo not drawn)	-0.6	7.7	1.13	6.3	102.7	100.7	·	·	·
CC(=O)c1sc(NC(=O)c2ccccc2F)nc1-c1ccccc1	-54.5	141.3*	3.15	16.7	89.8	153.6*	170.6*	125.8	104.0
SMILES	STAT1 inh	APP 5'UTR act	NF-kB expr up	STAT3 inh	STAT3 act	STAT1 activator	STAT1 act conf	NFkB act	STAT3 act STAT1c
O=C(NNC(=O)C1[C@H]2CCCC[C@@H]12)NC1CCCCC1 (stereo partly drawn)	-10.1	-3.6	1.34	-1.3	104.3	109.1	·	·	·
COc1ccc(N(C(=O)c2ccccc2)S(=O)(=O)c2cccs2)cc1	12.0	2.5	0.97	3.6	106.6	87.5	·	·	·
Cc1cccc2c1-c1sc(C(=O)Nc3nccs3)cc1CO2	-66.3	96.3	2.2	23.4	84.8	160.2*	189.6*	127.5	93.6
CC(=O)Nc1cc(Cl)ccc1OS(=O)(=O)c1ccc(C)cc1	9.7	19.6	1.09	2.8	100.0	91.5	·	·	·
CC1CCc2nc(/C(C#N)=C/c3cccnc3)sc2C1 (stereo not drawn)	-135.2	168.5*	2.1	-1.9	102.8	219.5*	286.1*	146.0*	113.0*
N#CCCn1cc(C(=O)O)c(-c2cccs2)n1	2.0	5.1	1.23	4.9	97.2	97.1	·	·	·
CC(C)OCCCNC(=O)CN1C(=O)/C(=C/c2ccccc2)Sc2ccccc21	5.2	0.2	1.09	0.3	97.6	95.4	·	·	·
COc1cccc(-c2cc(C(=O)N3CCCCC3C)no2)c1 (stereo not drawn)	-58.8	132.7	3.61*	-22.5	121.9	153.7*	181.0*	133.7*	122.7*
CN(C)c1ccc(/C=N/N=C/c2ccccc2O)cc1	-62.8	165.3*	3.6*	25.0	79.9	156.2*	208.2*	87.2	75.2
CC(C)COc1ccc(C(=O)Nc2ccc([N+](=O)[O-])cc2)cc1	-17.8	16.4	1.18	22.6	85.9	115.1	·	·	·
Cc1ccc(OCC(=O)Nc2ccccc2[N+](=O)[O-])c(Br)c1	-66.2	154.2*	5.7*	-0.5	112.1	159.5*	201.8*	135.0*	108.8
CC(=O)Nc1ccc(C(=O)OCC(=O)c2cccc([N+](=O)[O-])c2)cc1	13.1	4.2	1.12	4.8	95.4	88.1	·	·	·
OCC1(CCOc2ccccc2)CCN(Cc2nc3ccc(F)cc3[nH]2)CC1	-1.8	11.0	2.81	-2.3	107.2	101.6	·	·	·
CCN(Cc1ccccc1)S(=O)(=O)c1ccc(C(=O)N2CCN(c3nc4ccccc4s3)CC2)cc1	3.0	-8.1	1.07	-4.8	101.8	99.3	·	·	·
CCOc1ccccc1N1CCN(C(=O)c2ccc3[nH]c4c(c3c2)CCCC4)CC1	-0.1	11.9	1.37	0.9	101.2	100.1	·	·	·
